Compound activity as filed in PubChem BioAssay.
SR-BI HDL uptake = inhibitors of mouse SR-BI mediated HDL lipid uptake | inhibition, % at 12.5 µM | Q61009 | 320,000 tested, 0.96% active | ldlA[mSR-BI] CHO cells, DiI-HDL uptake fluorescence, 3 h;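 active = mean replicate inhibition of at least 70% and a set share of replicates each scoring 70 or more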;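 also: 0% = median of neutral control wells and 100% = median of positive control wells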
CAL PDZ FP-1 = human CAL PDZ-peptide interaction inhibition. inhibition, % at 20 µM. AID 504414. Q9HD26. purified CAL PDZ, TMR-peptide fluorescence polarization, 1 h. 330,000 tested, 0.02% active;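 active = highest replicate inhibition of at least 40%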;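 also: plate controls were DMSO neutral control wells for no effect and unlabeled competitor peptide control wells for full effect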
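Material – purified CerCALP PDZ construct · Detection – FP readout, S and P plane fluorescence · Measure – percent inhibition from loss of millipolarization · Controls – unlabelled peptide for full inhibition, DMSO wells as neutral · Probe or stimulus – TMR-labelled reporter peptide T*-PRC34 bound in PDZ groove · Times – 1 h at RT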
CAL PDZ FP-2 = blocks peptide binding to the human CAL PDZ domain; 300,000 tested, 0.92% active; purified CAL PDZ, TMR-peptide fluorescence polarization, 1 h; inhibition, % at 24.9 µM;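 active = mean inhibition of at least 30% with at least half of replicates also reaching 30%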;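 also: 0% = DMSO neutral control and 100% = excess unlabeled competitor peptide PRC23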
dFosB activator = enhances mouse delta FosB homodimer DNA binding; activation, % at 25 µM; P13346; 340,000 tested, 0.99% active; AID 493131; purified delta FosB, TAMRA-CDK5 oligo fluorescence polarization; percent of positive-control signal above neutral wells;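 active = mean activation above about 17%, with every replicate also reaching it, limit read from the data, passing the limit was not always enough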
Target sequence (P13346 whole entry, looked up): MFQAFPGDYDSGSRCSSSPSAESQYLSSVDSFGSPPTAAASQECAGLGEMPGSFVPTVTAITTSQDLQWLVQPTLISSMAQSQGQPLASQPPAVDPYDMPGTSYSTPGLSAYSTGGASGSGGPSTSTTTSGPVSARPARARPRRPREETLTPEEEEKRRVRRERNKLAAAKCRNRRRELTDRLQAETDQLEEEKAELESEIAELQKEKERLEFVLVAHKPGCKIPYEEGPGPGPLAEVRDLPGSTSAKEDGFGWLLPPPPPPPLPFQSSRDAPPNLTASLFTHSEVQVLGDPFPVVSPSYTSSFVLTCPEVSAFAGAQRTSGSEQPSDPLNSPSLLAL
SR-BI uptake up = SR-BI HDL lipid transfer activation. CHO ldlA[mSR-BI] cells, DiI-HDL uptake fluorescence, 3 h; 100 = double the neutral-control signal. activation, % at 12.5 µM. 320,000 tested, 0.096% active. AID 504775;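 active = mean replicate activation of at least 60% and every replicate at or above 60%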;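 also: 0% = median plate neutral-control signal and 100% = twice that signal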
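Assay system: LDL receptor-deficient CHO ldlA cells overexpressing murine SR-BI / Medium: BSA-supplemented, HEPES-buffered Ham's F12, pH 7.4 / Probe or stimulus: DiI-labelled HDL at 10 µg/mL final / Timing: compound with DiI-HDL co-incubation, 3 h at 37 °C / Technique: bottom-read cell fluorescence after medium removal, ex 550/em 595 nm / Measure: HDL uptake via cellular fluorescence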
Starred values were filed as active, the others as inactive. This is a sample that favours compounds with a hit; in the whole collection about 2.8% have one here.

Results for COc1ccc(O)c(/C=N/Nc2nc(Nc3ccccc3)nc(-n3nc(C)cc3C)n2)c1 ?
SR-BI HDL uptake: 22; CAL PDZ FP-1: -28; CAL PDZ FP-2: 5; dFosB activator: 6; SR-BI uptake up: -22

What do the screens show for `Cc1cc(C(=O)N2CCCC(CCC(=O)N3CCN(c4ccccn4)CC3)C2)c(C)o1` (stereo not drawn)?
SR-BI HDL uptake: 10; CAL PDZ FP-1: 0; CAL PDZ FP-2: 45*; dFosB activator: -1; SR-BI uptake up: -10

How did Cc1ccccc1NC(=O)CN1C(=O)S/C(=C/c2cccnc2)C1=O do in these assays?
SR-BI HDL uptake: -4; CAL PDZ FP-1: -3; CAL PDZ FP-2: 2; dFosB activator: -3; SR-BI uptake up: 4

How did CCOC(=O)[C@@H]1[C@H]2COc3ccccc3[C@H]2N2C(=O)N(c3cccc(C)c3)C(=O)[C@]12C do in these assays?
SR-BI HDL uptake: -24; CAL PDZ FP-1: 0; CAL PDZ FP-2: -3; dFosB activator: 0; SR-BI uptake up: 24

How did CCOc1cc(/C=N\NC(=O)c2ccc(NC(=O)C(C)(C)C)cc2)ccc1OC(=O)c1cccc(C)c1 do in these assays?
SR-BI HDL uptake: 23; CAL PDZ FP-1: 0; CAL PDZ FP-2: -4; dFosB activator: 1; SR-BI uptake up: -23

How did CC(C)N(C(=O)COC(=O)c1cccc(N(C)C)c1)c1ccccc1 do in these assays?
SR-BI HDL uptake: 5; CAL PDZ FP-1: 0; CAL PDZ FP-2: 49*; dFosB activator: -4; SR-BI uptake up: -5

Results for O=C(O)CCCC(=O)Nc1ccc(N2CCCC2)cc1 ?
SR-BI HDL uptake: -10; CAL PDZ FP-2: 93*; dFosB activator: -1; SR-BI uptake up: 10

What do the screens show for `O=C(Cn1cc([N+](=O)[O-])cn1)NCc1ccccc1`?
SR-BI HDL uptake: -30; CAL PDZ FP-1: 0; CAL PDZ FP-2: 43*; dFosB activator: 0; SR-BI uptake up: 30

What do the screens show for `CCOC(=O)C1=C(COC(=O)Cc2ccccc2F)NC(=O)NC1C` (stereo not drawn)?
SR-BI HDL uptake: -5; CAL PDZ FP-1: -2; CAL PDZ FP-2: -1; dFosB activator: -11; SR-BI uptake up: 5

Results for N/C(Cc1nc(-c2ccc(Cl)cc2)cs1)=N/O ?
SR-BI HDL uptake: -9; CAL PDZ FP-1: 0; CAL PDZ FP-2: -20; dFosB activator: -5; SR-BI uptake up: 9

How did CC(C)CNC(=O)COC(=O)CCC(=O)c1ccc(Cl)cc1 do in these assays?
SR-BI HDL uptake: -26; CAL PDZ FP-1: 41*; CAL PDZ FP-2: 13; dFosB activator: -1; SR-BI uptake up: 26

Results for CCOC(=O)C1=C(COC(=O)/C=C/c2ccc(Cl)cc2)NC(=O)NC1C (stereo not drawn) ?
SR-BI HDL uptake: 0; CAL PDZ FP-1: -2; CAL PDZ FP-2: -2; dFosB activator: -1; SR-BI uptake up: 0

Results for CCCCc1c(O)nc(SCC(=O)N2CCCCC2)n(-c2ccccc2C)c1=O ?
SR-BI HDL uptake: -31; CAL PDZ FP-1: -1; CAL PDZ FP-2: 54*; dFosB activator: 3; SR-BI uptake up: 31

What do the screens show for `CC(=O)N1CCc2cc(S(=O)(=O)NCC(=O)NCc3ccc(Cl)cc3)ccc21`?
SR-BI HDL uptake: -6; CAL PDZ FP-1: -1; CAL PDZ FP-2: active; dFosB activator: -1; SR-BI uptake up: 6

What do the screens show for `Cc1sc2ncn(CC(=O)N3CCN(c4ccccc4)CC3)c(=O)c2c1S(=O)(=O)N1CCOCC1`?
SR-BI HDL uptake: -10; CAL PDZ FP-1: -2; CAL PDZ FP-2: 1; dFosB activator: 0; SR-BI uptake up: 10

What do the screens show for `COc1ccc(C(OC(=O)c2ccco2)C(=O)NC2CCCCC2)cc1OC` (stereo not drawn)?
SR-BI HDL uptake: -336; CAL PDZ FP-1: -1; CAL PDZ FP-2: -2; dFosB activator: -6; SR-BI uptake up: 336*

What do the screens show for `CC(CNC(=O)c1ccc(OC2CCN(Cc3ccccn3)CC2)cc1)Oc1cccnc1` (stereo not drawn)?
SR-BI HDL uptake: 21; CAL PDZ FP-1: -2; CAL PDZ FP-2: 0; dFosB activator: -15; SR-BI uptake up: -21

How did O=C(CN1CC[n+]2c(-c3cccs3)csc21)c1ccc(-c2ccccc2)cc1 do in these assays?
SR-BI HDL uptake: 77*; CAL PDZ FP-1: 20; CAL PDZ FP-2: -28; dFosB activator: 13; SR-BI uptake up: -77

Results for C=C1CCN([C@@H](Cc2ccccc2)C(=O)NCc2ccc(Cl)cc2)S(=O)(=O)c2ccccc21 ?
SR-BI HDL uptake: 9; CAL PDZ FP-1: -1; CAL PDZ FP-2: 1; dFosB activator: -4; SR-BI uptake up: -9
